Reference: ChEMBL document CHEMBL4229472, “Surface Probing by Fragment-Based Screening and Computational Methods Identifies Ligandable Pockets on the von Hippel-Lindau (VHL) E3 Ubiquitin Ligase” (J Med Chem, 2018)

Experiments:
[1] = molecular target: T1, von Hippel-Lindau disease tumor suppressor/Elongin-C/Elongin-B/HIF1A (Homo sapiens) (UniProt Q16665+P40337+Q15370+Q15369); test: (§1) Binding affinity to N-terminal His6 tagged VHL (54 to 213 residues)/ELoC (17 to 112 residues)/EloB (1 to 120 residues)/HIF-1alpha (unknown origin) complex expressed in Escherichia coli BL21(DE3) assessed as change in melting temperature at 1 mM by Sypro orange dye based differential scanning fluorimetric analysis
Method in brief: (§2)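 Thermal shift screen with each fragment tested as a singleton. Unfolding temperature is followed with a fluorescent dye that binds preferentially to unfolded protein. For line 1 the target is VCB alone. For line 3 it is VCB preincubated with HIF-1α peptide (VCBH), which separates binders of the HIF site from binders elsewhere in the complex.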

[2] = molecular target: Von Hippel-Lindau disease tumor suppressor/Elongin B/Elongin C (Homo sapiens, UniProt P40337); test: Binding affinity to N-terminal His6 tagged VHL (54 to 213 residues)/ELoC (17 to 112 residues)/EloB (1 to 120 residues) (unknown origin) complex expressed in Escherichia coli BL21(DE3) assessed as dissociation constant by ITC method
[3] = molecular target: Von Hippel-Lindau disease tumor suppressor/Elongin B/Elongin C (Homo sapiens) (UniProt P40337+Q15370+Q15369); test: as §1, with “residues)” for “residues)/HIF-1alpha”; method in brief: as §2
[4] = molecular target: T1, von Hippel-Lindau disease tumor suppressor/Elongin-C/Elongin-B/HIF1A (Homo sapiens); test: Binding affinity to N-terminal His6 tagged VHL (54 to 213 residues)/ELoC (17 to 112 residues)/EloB (1 to 120 residues)/HIF-1alpha (unknown origin) complex expressed in Escherichia coli BL21(DE3) assessed as change in melting temperature at 1 mM in presence of DEALA-Hyp-YIPMDDDFQLRSF by differential scanning fluorimetry

ΔTm [1] | Kd [2] | ΔTm [3] | ΔTm [4] | Structure (SMILES)
> 0.5 °C | 5 mM | > 0.5 °C |  | OCc1ccc(-n2cccc2)cc1
> 0.5 °C |  | > 0.5 °C | 0.7 °C | COC(=O)c1cc2occc2[nH]1
> 0.5 °C | 6.7 mM | > 0.5 °C | 1.2 °C | O=C1CCSc2ccc(Cl)cc21
